One molecule from ChEMBL document CHEMBL4017487, “Design and Synthesis of γ- and δ-Lactam M1 Positive Allosteric Modulators (PAMs): Convulsion and Cholinergic Toxicity of an M1-Selective PAM with Weak Agonist Activity” (J Med Chem, 2017) can be followed below.

Positions count from the first letter of the chain named.

The test system of data set [1] is Canis familiaris. As to the kind of experiment: Toxicity in dog assessed as death at 5 mg/kg, po administered as single dose using spray dried dispersion formulation after 1 day. The note with it: in vivo, 24 h. In kind it is organism-based, Canis lupus familiaris. In a few lines:
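Single oral dose in dogs, 1/sex/dose. Spray-dried dispersion formulation: 23% drug loading with 0.5% methylcellulose and 100 mM citrate buffer. Clinical signs were recorded by hours postdose, with animals checked the next morning. Necropsy was performed.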

For data set [2], the target named is T1, Muscarinic acetylcholine receptor M1 (Rattus norvegicus, UniProt P08482).
T1 sequence (P08482 whole entry): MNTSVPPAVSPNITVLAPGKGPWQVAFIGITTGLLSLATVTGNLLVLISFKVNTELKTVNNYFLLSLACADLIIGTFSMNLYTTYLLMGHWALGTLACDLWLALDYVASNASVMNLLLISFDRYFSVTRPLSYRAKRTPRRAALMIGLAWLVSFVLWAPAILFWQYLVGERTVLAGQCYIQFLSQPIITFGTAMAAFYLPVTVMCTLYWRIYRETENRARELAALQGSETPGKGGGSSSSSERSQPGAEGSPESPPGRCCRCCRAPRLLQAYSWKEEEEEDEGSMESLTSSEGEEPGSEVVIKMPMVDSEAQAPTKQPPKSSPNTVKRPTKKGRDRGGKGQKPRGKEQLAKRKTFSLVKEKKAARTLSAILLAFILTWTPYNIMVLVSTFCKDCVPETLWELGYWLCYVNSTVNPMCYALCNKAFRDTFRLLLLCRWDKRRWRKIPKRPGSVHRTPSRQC
In words: Positive allosteric modulation of muscarinic acetylcholine receptor M1 in Sprague-Dawley rat brain hippocampal slices assessed as increase in carbachol-induced firing rate at CA1 pyramidal neurons at 3 uM after 10 mins in presence of M1 antagonist VU0255035 by electrophysiology method. The essentials: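 Hippocampal CA1 spike-rate assay in PAM mode (EC20 carbachol) with a reportedly M1-selective muscarinic antagonist added to the slices.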

Data set [3] relates to Canis familiaris. As to the kind of experiment: Toxicity in dog assessed as unbound Cmax in brain required to show convulsions at 15 mg/kg, po administered as single dose using spray dried dispersion formulation. The note with it: in vivo. The data set is classed as organism-based, Canis lupus familiaris.
In data set [4] the test system is Canis familiaris. In words: Unbound Cmax in dog plasma at 5 mg/kg, po administered as single dose using spray dried dispersion formulation. In kind it is ADME, organism-based, Canis lupus familiaris. The settings on record: in vivo.
Data set [5] deals with Canis familiaris. As to the kind of experiment: Cholinergic toxicity in dog assessed as increased activity at 15 mg/kg, po administered as single dose using spray dried dispersion formulation after 1 hr. The data set is classed as organism-based, Canis lupus familiaris. The note with it: in vivo. The essentials:
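Dog single oral dose escalation: 1/sex at 5 mg/kg for each formulation; 1 female at 15 mg/kg. Spray-dried dispersion: 23% drug loading with 0.5% methylcellulose and 100 mM citrate buffer. Clinical signs timed in approximate hours postdose; unbound plasma Cmax.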

Data set [6] in a line: Unbound plasma concentration in dog at 0.5 mg/kg, po or 0.1 mg/kg, iv administered as single bolus dose. In kind it is ADME, organism-based, Canis lupus familiaris. In a few lines:
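Dog PK: IV bolus given as a solution, 0.1 mg/kg in 20% HPBCD; oral dose given as a suspension, 0.5 mg/kg in 0.5% methylcellulose. Fraction unbound in plasma determined.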

The subject of data set [7] is Plasma. In words: Unbound plasma concentration in scopolamine-induced memory impairment Wistar rat model at 0.32 mg/kg, sc measured after 1.25 hrs by LC-MS/MS analysis. In kind it is ADME, organism-based. The settings on record: in vivo. The essentials:
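Rats from a satellite group of the scopolamine (0.32 mg/kg) Morris water maze study, N = 2/dose. Dosed sc as a solution in 20% hydroxypropyl β-cyclodextrin. Compound concentrations measured in plasma only at T = 1.25 h.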

A short description of data set [8]: Unbound plasma concentration in iv or po dosed mouse. In kind it is ADME, organism-based.
The target in data set [9] is T2, Muscarinic acetylcholine receptor M5 (Homo sapiens, UniProt P08912).
T2 sequence (P08912 whole entry): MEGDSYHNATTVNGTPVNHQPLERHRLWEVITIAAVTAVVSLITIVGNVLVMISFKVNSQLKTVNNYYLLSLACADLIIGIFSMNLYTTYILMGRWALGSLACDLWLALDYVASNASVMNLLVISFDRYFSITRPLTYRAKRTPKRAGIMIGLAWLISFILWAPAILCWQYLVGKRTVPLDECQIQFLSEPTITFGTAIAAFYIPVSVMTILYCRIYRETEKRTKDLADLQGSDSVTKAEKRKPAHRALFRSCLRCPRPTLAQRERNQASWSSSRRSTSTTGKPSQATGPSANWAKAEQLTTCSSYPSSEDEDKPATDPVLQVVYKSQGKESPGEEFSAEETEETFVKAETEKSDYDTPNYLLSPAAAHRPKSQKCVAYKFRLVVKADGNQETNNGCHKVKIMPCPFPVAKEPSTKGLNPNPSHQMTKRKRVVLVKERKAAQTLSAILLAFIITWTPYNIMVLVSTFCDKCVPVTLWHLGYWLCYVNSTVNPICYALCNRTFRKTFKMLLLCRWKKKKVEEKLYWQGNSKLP
In words: Positive allosteric modulation of human muscarinic acetylcholine receptor M5 expressed in CHO cells assessed as increase in acetylcholine-induced calcium mobilization up to 10 uM preincubated for 10 mins followed by acetylcholine addition by Fluo-8-AM dye based FLIPR assay. In kind it is cell-based. The essentials:
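Recombinant functional human M2–M5 assays, each run in agonist and PAM modes at concentrations up to 10 μM.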
On the technique in general: Calcium flux is commonly read through the fluorescence of an indicator in the cells.

Data set [10] concerns the target T3, Muscarinic acetylcholine receptor M1 (Homo sapiens, UniProt P11229).
T3 sequence (P11229 whole entry): T1 sequence (P08482 whole entry) with V5A, S254T, S309P, K320R, G337A, V413I
In words: Positive allosteric modulation of human muscarinic acetylcholine receptor M1 expressed in CHO cells assessed as increase in acetylcholine-induced beta-arrestin recruitment by measuring functional co-operativity with acetylcholine. The data set is classed as ADME, cell-based. For orientation: Arrestin recruitment assays detect the binding of arrestin to an activated receptor.

Consider `Cc1cc2c(cc1Cc1ccc(-c3cocn3)cc1)C(=O)N([C@H]1CCOC[C@@H]1O)C2`, for which the Activity result in data set [1] is recorded as “Toxic”; in [2] it was “Not Active”; in data set [5] it was “Toxic”; in data set [9], “Not Active”. Further, the fCmax in [3] was found to be 320 nM; in data set [4], 446 nM. Further, the fraction unbound in data set [6] worked out at 0.059; in data set [8] it was 0.013. Moreover, the “Cp(f)” value in data set [7] came out at 17 nM. The “log(activity)” value in data set [10] is on record as 2.9.

By fraction unbound is commonly meant the share of the substance not bound to proteins or other matrix. The low end stands for extensive binding, the high end for weak binding.
